The values below come from ChEMBL document CHEMBL1152292, “Biarylpyrazolyl oxadiazole as potent, selective, orally bioavailable cannabinoid-1 receptor antagonists for the treatment of obesity” (J Med Chem, 2008).

The nature of experiment [1]: Selectivity ratio of IC50 for human CB2 receptor to IC50 for Sprague-Dawley rat CB1 receptor. The essentials:
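Ratio of CB2 IC50 to CB1 IC50. Both come from radioligand competition on membranes incubated 1 h at 30 °C in TME/0.5% BSA: rat cerebellar membranes for CB1, human CB2-transfected CHO K-1 membranes for CB2. IC50 by nonlinear regression from three independent triplicate experiments.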

A further experiment addresses Cannabinoid receptor 2 (Homo sapiens, UniProt P34972). The experiment in a line: Displacement of [3H]WIN-55212-2 from human CB2 receptor expressed in CHOK1 cells by liquid scintillation spectrometry. The format is cell-based, CHO-K1. The essentials:
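Membranes from CHO K-1 cells transfected with human CB2, prepared as for cerebellum. About 10 µg membrane incubated with radioligand and varied test concentrations in TME buffer plus 0.5% fatty-acid-free BSA, 1 h at 30 °C. Filtered through PEI-soaked GF/B filters. Nonspecific binding defined with 1 µM WIN55,212-2. IC50 by nonlinear regression, triplicates, three independent experiments.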
For orientation: Loss of bound radioactivity is the signal in a displacement assay; it reports binding, not function.

Cannabinoid receptor 2, sequence (P34972 whole entry): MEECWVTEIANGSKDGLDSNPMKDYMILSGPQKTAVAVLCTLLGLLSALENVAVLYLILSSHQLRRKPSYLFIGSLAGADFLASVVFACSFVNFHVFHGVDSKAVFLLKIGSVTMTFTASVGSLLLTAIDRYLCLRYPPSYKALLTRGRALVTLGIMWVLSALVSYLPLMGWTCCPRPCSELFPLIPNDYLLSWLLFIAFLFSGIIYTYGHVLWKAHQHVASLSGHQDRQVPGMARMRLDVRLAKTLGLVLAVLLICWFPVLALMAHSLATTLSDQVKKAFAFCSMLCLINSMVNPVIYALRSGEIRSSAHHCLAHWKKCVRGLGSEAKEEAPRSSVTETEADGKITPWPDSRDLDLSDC

Regarding `CC(=O)SCc1c(-c2nnc(C(C)(C)C)o2)nn(-c2ccc(Cl)cc2Cl)c1-c1ccc(Cl)cc1`, in experiment [1], the Ratio IC50 turned out to be 71. In addition, on Cannabinoid receptor 2, the IC50 (in general, the midpoint of a concentration-inhibition curve) came out at 1.48 µM.

For the compound `CC(C)(C)c1nnc(-c2nn(-c3ccc(Cl)cc3Cl)c(-c3ccc(Cl)cc3)c2Cn2cncn2)o1`, the Ratio IC50 in experiment [1] was found to be 341. For the same compound, on Cannabinoid receptor 2, the IC50 turned out to be 0.804 µM.

Turning to `CC(F)c1c(-c2nnc(C(C)(C)C)o2)nn(-c2ccc(Cl)cc2Cl)c1-c1ccc(Cl)cc1` (stereo unspecified), the Ratio IC50 in experiment [1] turned out to be 66. The compound further displayed an IC50 on Cannabinoid receptor 2 of 0.924 µM.

Regarding `CC(=O)OCc1c(-c2nnc(C(C)(C)C)o2)nn(-c2ccc(Cl)cc2Cl)c1-c1ccc(Cl)cc1`, the Ratio IC50 in experiment [1] worked out at 58. The compound further showed an IC50 at Cannabinoid receptor 2 of 1.3 µM.

Consider `C=Cc1c(-c2nnc(C(C)(C)C)o2)nn(-c2ccc(Cl)cc2Cl)c1-c1ccc(Cl)cc1`, for which the Ratio IC50 in experiment [1] was determined as 62. The compound also registered an IC50 at Cannabinoid receptor 2 of 1.05 µM.

For the compound `CC(C)(C)c1nnc(-c2nn(-c3ccc(Cl)cc3Cl)c(-c3ccc(Cl)cc3)c2COc2ccccn2)o1`, the Ratio IC50 in experiment [1] worked out at 84. Besides, the IC50 at Cannabinoid receptor 2 amounted to 2.04 µM.

With `CC(C)(C)c1nnc(-c2nn(-c3ccc(Cl)cc3Cl)c(-c3ccc(Cl)cc3)c2CC#N)o1`, the Ratio IC50 in experiment [1] was 88. Also, the IC50 at Cannabinoid receptor 2 came out at 0.539 µM.

As to `CC(C)(C)c1nnc(-c2nn(-c3ccc(Cl)cc3Cl)c(-c3ccc(Cl)cc3)c2Cn2ccnn2)o1`, in experiment [1], the Ratio IC50 is 88. Further, the IC50 at Cannabinoid receptor 2 turned out to be 1.12 µM.

On to `CC(O)c1c(-c2nnc(C(C)(C)C)o2)nn(-c2ccc(Cl)cc2Cl)c1-c1ccc(Cl)cc1` (stereo unspecified), for which the Ratio IC50 in experiment [1] is 187. The IC50 on Cannabinoid receptor 2 was 1.89 µM.

As to `CC(C)(C)c1nnc(-c2nn(-c3ccc(Cl)cc3Cl)c(-c3ccc(Cl)cc3)c2CF)o1`, in experiment [1], the Ratio IC50 is 76. The IC50 on Cannabinoid receptor 2 turned out to be 1.12 µM.

For the compound `COC(=O)NCc1c(-c2nnc(C(C)(C)C)o2)nn(-c2ccc(Cl)cc2Cl)c1-c1ccc(Cl)cc1`, in experiment [1], the Ratio IC50 amounted to 107. The same compound returned an IC50 on Cannabinoid receptor 2 of 1.67 µM.

On to `Clc1ccc(-c2c(Cn3cncn3)c(-c3nnc(C4(c5ccc(Cl)cc5)CC4)o3)nn2-c2ccc(Cl)cc2Cl)cc1`, for which the Ratio IC50 in experiment [1] was found to be 670. Moreover, the IC50 at Cannabinoid receptor 2 worked out at 1.48 µM.

For the compound `CC(C)(C)c1nnc(-c2nn(-c3ccc(Cl)cc3Cl)c(-c3ccc(Br)cc3)c2Cn2cncn2)o1`, in experiment [1], the Ratio IC50 amounted to 187. On Cannabinoid receptor 2, this compound came in with an IC50 of 0.513 µM.

With `C=C(C)c1c(-c2nnc(C(C)(C)C)o2)nn(-c2ccc(Cl)cc2Cl)c1-c1ccc(Cl)cc1`, in experiment [1], the Ratio IC50 was determined as 358. In addition, the IC50 at Cannabinoid receptor 2 is 1.73 µM.

Take `CC(C)(C)c1nnc(-c2nn(-c3ccc(Cl)cc3Cl)c(-c3ccc(Cl)cc3)c2C(C)(C)O)o1`: the Ratio IC50 in experiment [1] came to 74. For the same compound, the IC50 on Cannabinoid receptor 2 was found to be 1.67 µM.

In the case of `CC(C)(C)c1nnc(-c2nn(-c3ccc(Cl)cc3Cl)c(-c3ccc(Cl)cc3)c2Cn2cnnn2)o1`, the Ratio IC50 in experiment [1] turned out to be 96. For the same compound, the IC50 on Cannabinoid receptor 2 was 0.736 µM.

On to `CC(C)(C)c1nnc(-c2nn(-c3ccc(Cl)cc3Cl)c(-c3ccc(Cl)cc3)c2Cn2cccn2)o1`, for which the Ratio IC50 in experiment [1] came to 48. The IC50 on Cannabinoid receptor 2 is 0.979 µM.

Take `COCc1c(-c2nnc(C(C)(C)C)o2)nn(-c2ccc(Cl)cc2Cl)c1-c1ccc(Cl)cc1`: the Ratio IC50 in experiment [1] worked out at 24. Besides, the concentration for half-maximal inhibition (IC50) at Cannabinoid receptor 2 stood at 0.375 µM.

Turning to `Clc1ccc(-c2c(Cn3cncn3)c(-c3nnc(C4(c5ccccc5)CC4)o3)nn2-c2ccc(Cl)cc2Cl)cc1`, the IC50 on Cannabinoid receptor 2 worked out at 1.13 µM.

Consider `CC(C)(C)c1nnc(-c2nn(-c3ccc(Cl)cc3Cl)c(-c3ccc(Cl)cc3)c2Cn2ccnc2)o1`, for which the Ratio IC50 in experiment [1] was determined as 20. For the same compound, the IC50 on Cannabinoid receptor 2 was found to be 0.376 µM.

In the case of `CC(C)(C)c1nnc(-c2nn(-c3ccc(Cl)cc3Cl)c(-c3ccc(Cl)cc3)c2COc2ccccc2)o1`, the Ratio IC50 in experiment [1] was 204. Besides, the half-inhibitory concentration (IC50) at Cannabinoid receptor 2 was determined as 5.91 µM.
